# Test results: article PMC7312786 (Biochemistry, 2018)
# Read-outs that look alike come from different tables or passages of the source.
# Columns and labels:
# [1] = system: hpol η-deficient HAP-1 cells; assay: Cell viability; format: cell-based, human
# In short: (§1)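 HAP-1 parental or CRISPR hpol η-null cells in IMDM with 10% FBS and 1% antibiotic/antimycotic, passage 8–10, seeded 5000 cells/well. Next day: CDDP 0–100 μM alone or with 0.1 or 1 μM test compound, 48 h. Cells washed twice in DPBS, then 2 μM Calcein-AM for 30 min at 25 °C; fluorescence ex 490/em 520 nm. Viability as % of untreated. […] Combination index by Chou–Talalay.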
# [2] = system: γH2AX in hpol η-deficient HAP-1 cells; assay: γH2AX immunoblotting, hpol η-deficient HAP-1 cells; format: cell-based, human; details: CDDP (0.5 μM)
# In short: (§2)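 HAP-1 cells treated with DMSO or 0.5 μM CDDP combined with 0.1 or 1 μM test compound. Pellets lysed at 4 °C in HEPES pH 7.5/Triton X-100 buffer with phosphatase and protease inhibitors. 30–40 μg protein run on 4–20% SDS-PAGE, transferred to nitrocellulose. Probed with anti-γH2AX (S139) 1:1500 and HRP anti-rabbit 1:4000; β-actin loading control; chemiluminescence. Bands normalized to β-actin, relative to DMSO; three biological replicates; t test.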
# [3] = system: HAP-1 cells (hpol η-proficient, parental); assay: Cell viability; format: cell-based, human; details: read-out: EC50 of CDDP, cell viability, parental HAP-1
# In short: as §1
# [4] = system: γH2AX in hpol η-proficient HAP-1 cells; assay: γH2AX immunoblotting, hpol η-proficient HAP-1 cells; format: cell-based, human; details: CDDP alone (0.5 μM)
# In short: as §2
# pol binding to DNA = details: cited from earlier work
# hpol η = target: T1, hpol η (Homo sapiens, UniProt Q9Y253); details: cited from earlier work
# T1 sequence (Q9Y253 1-437): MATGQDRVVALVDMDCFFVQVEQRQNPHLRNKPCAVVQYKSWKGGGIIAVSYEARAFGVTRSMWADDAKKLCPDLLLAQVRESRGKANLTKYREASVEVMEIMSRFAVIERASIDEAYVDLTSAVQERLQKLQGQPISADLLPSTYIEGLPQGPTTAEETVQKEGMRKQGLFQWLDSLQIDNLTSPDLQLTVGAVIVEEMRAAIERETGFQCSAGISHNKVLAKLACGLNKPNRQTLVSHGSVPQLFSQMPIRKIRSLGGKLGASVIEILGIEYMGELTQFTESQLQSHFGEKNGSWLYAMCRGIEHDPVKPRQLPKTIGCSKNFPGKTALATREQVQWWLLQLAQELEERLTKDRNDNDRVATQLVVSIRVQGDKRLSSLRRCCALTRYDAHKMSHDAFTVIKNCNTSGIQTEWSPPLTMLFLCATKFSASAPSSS
structure (smiles),measurement,setting,value
"N.N.[Cl][Pt][Cl] [CDDP, cis-diamminedichloroplatinum(II), reference compound]",Reduction of CDDP EC50 by loss of hpol η,[1]; hpol η-deficient versus parental HAP-1,~ 3 fold
same,EC50,"[1]; read-out: EC50 of CDDP, cell viability, hpol η-deficient HAP-1, CDDP alone",100 nM
same,Increase of μH2AX,[2],~ 5 fold
same,EC50,[3]; CDDP + 0.1 μM PNR-7-02,140 nM
same,EC50,[3]; CDDP + 1 μM PNR-7-02,120 nM
same,Amount of μH2AX,[4],did not change substantially
CC(C)c1ccc2c(c1)c(SC(C)(C)C)c(CC(C)(C)C(=O)O)n2Cc1ccc(Cl)cc1 [MK-886],Impact on pol binding to DNA,pol binding to DNA,negligible impact
"O=C1NC(=S)NC(=O)C1=Cc1cn(C(=O)c2ccccc2Br)c2ccc(Cl)cc12 [PNR-3-51, 5-((1-(2-bromobenzoyl)-5-chloro-1H-indol-3-yl)methylene)-2-thioxodihydropyrimidine-4,6(1H,5H)-dione]",Specificity for hpol η over other pols,hpol η; over other TLS and DNA repair pols,less than 2 fold
same,IC50,"hpol η; read-out: IC50 against hpol η, previous publication",~30000 nM
CCOc1nc2cccc(C(=O)OC(C)OC(=O)OC3CCCCC3)c2n1Cc1ccc(-c2ccccc2-c2nnn[nH]2)cc1 (stereo not shown) [candesartan cilexetil],Impact on pol binding to DNA,pol binding to DNA,negligible impact
